# Ecoli rRNA inh: selective bacterial rRNA inhibition in E. coli | GFP signal change (wild-type ribosome), % (no concentration beside the values) | E. coli WT GFP vs humanized-ribosome RFP mutants, fluorescence, 24 h; hits give low values; DMSO median 0, no signal -100 | hit rate 1.6% among 350,000;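 active = significant combined selectivity score with lowered wild-type GFP, culture density cut under 30%, mutant RFP and density less affected; inactive = any of these conditions unmet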
# E-selectin induc: induces E-selectin expression in human endothelial cells; P16581; HUVEC E-selectin immunofluorescence imaging; normalized: neutral wells 0, TNF-alpha wells 100; activation, % at 7.58 µM; hit rate 0.37% among 260,000;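 active = mean E-selectin-positive cell signal at least 10% of the positive control, reached in at least 60% of replicates, without over 20% cell loss; inconclusive = no rule given, readout overlaps actives, possibly toxicity-flagged; inactive = the rest, including those meeting only one limit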
#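 Material: HUVEC primary endothelial cells; Amount: 3,000 cells per well; Dosing: single concentration; Medium: EGM-2 growth medium on 0.1% gelatin-coated wells; Read-out basis: percent E-selectin-positive cells; Signal: immunofluorescence imaging; Control set: TNF-alpha, DMSO.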
# RAD54 branch: inhibitors of human RAD54 branch migration; hit rate 0.14% among 360,000; RAD54 Holliday junction branch migration, FAM/BHQ fluorescence; Q92698; inhibition, % at 10.4 µM; AID 602329;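 active = mean normalized replicate activity at least 40 and at least half of replicates scoring 40 or more; inconclusive = only one of the two criteria met; inactive = mean below 40 and under half of replicates reaching 40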;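 note: inhibitors cause a drop in the FAM fluorescence signal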
# MLL AF4-AF9 inh: blocks AF4 peptide binding to human AF9. AlphaScreen, biotin-AF4 peptide binding to FLAG-AF9. P42568. AID 651704. inhibition, % at 10 µM. hit rate 0.47% among 350,000;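 active = every replicate reaching a set inhibition limit, whatever the replicate mean, cut at about 25% in these data; inconclusive = mean inhibition reaches that limit but some replicates miss it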
# RAD52 anneal inh: inhibitors of human RAD52 DNA annealing. P43351. recombinant RAD52 DNA annealing, FRET fluorescence. inhibition, % at 18.7 µM. hit rate 0.46% among 360,000. AID 651710;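 active = every replicate showing at least 50% inhibition; inconclusive = mean inhibition at least 50% but not in every replicate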
# Target sequence (P43351 whole entry, looked up): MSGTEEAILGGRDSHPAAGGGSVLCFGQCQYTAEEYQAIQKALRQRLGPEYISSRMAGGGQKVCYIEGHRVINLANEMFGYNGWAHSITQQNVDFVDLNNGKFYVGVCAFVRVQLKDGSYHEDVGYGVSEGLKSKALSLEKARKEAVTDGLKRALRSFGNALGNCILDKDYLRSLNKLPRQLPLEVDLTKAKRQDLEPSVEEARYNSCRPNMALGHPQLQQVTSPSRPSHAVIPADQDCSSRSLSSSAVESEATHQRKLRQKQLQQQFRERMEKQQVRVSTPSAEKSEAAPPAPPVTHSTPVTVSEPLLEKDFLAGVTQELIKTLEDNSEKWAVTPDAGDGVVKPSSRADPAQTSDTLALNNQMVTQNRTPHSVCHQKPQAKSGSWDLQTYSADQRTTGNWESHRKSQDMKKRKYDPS
# GSIS activator: primary screen for activators of insulin secretion dependent on glucose, INS-1E cells, GLuc reporter luminescence; INS-1E GLuc reporter insulin secretion, 2-3 h; activation, % at 16.6 µM; hit rate 0.61% among 370,000;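 active = lowest replicate activation of at least 40%, so every replicate reaches that level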
# HepG2 cytotox: cytotoxic compounds in HepG2 cells; shares compounds with Ecoli rRNA inh; HepG2 viability, ATP luminescence, 72 h; activity change, negative = cytotoxicity, unspecified at 26 µM; 30 tested, under 10 active;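 active = compounds whose fitted half-maximal signal-loss concentration is at most twice their highest valid dose; inconclusive = flat curve with 30 to 70% signal loss, or poor fit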
# AID977621: growth inhibition of wild-type GFP E. coli, dose response, H69 mutant RFP, cherry-pick. shares compounds with Ecoli rRNA inh. E. coli wild-type GFP strain growth, fluorescence, 24 h. activity change, negative = inhibition at 50 µM. 1,900 tested, under 10 active. AID 977621;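 active = Wild-type ribosome reporter drop at least double the humanized mutant ribosome reporter drop, growth loss under a set limit; inconclusive = no clear call, values can overlap the other calls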;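 note: wild-type GFP and H69 mutant RFP strains grown together 50/50 in each well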
# AID977628: E. coli growth inhibition, wild-type GFP versus h24 humanized RFP strain, dose response, h24 mutant RFP vs wild-type GFP, cherry-pick; activity change, negative = inhibition at 50 µM; AID 977628; 1,900 tested, under 10 active; E. coli WT GFP strain growth, fluorescence, 24 h; shares compounds with Ecoli rRNA inh;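 active = compound lowering the normal-ribosome reporter at least twice as much as the humanized-ribosome reporter, growth loss under a set limit; inconclusive = no clear call, values can overlap the other calls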;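 note: wild-type GFP and h24 humanized RFP strains co-cultured 1 to 1 per well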
# A number is an active result; n = inactive; u = inconclusive; x = no result given; ! = a repeat was not active. An excerpt weighted towards active compounds, which were near 2.6% of everything screened.
SMILES,Ecoli rRNA inh,E-selectin induc,RAD54 branch,MLL AF4-AF9 inh,RAD52 anneal inh,GSIS activator,AID977621,AID977628,others
COc1ccccc1C(=O)Nc1cccc2cccnc12,-30.1,x,n,n,n,n,n,x,
Cc1ccc(N2C(=S)NC3c4cc(Cl)ccc4OC2(C)C3C(=O)N(C)C)cc1 (stereo unspecified),-22,x,n,u,n,n,n,u,
CC(=O)NCCOc1nc(N2CCCCC2)nc(N2CCCCC2)n1,-25.2,n,n,n,n,n,n,n,
COC(=O)c1ccc(CSc2nc3ccccc3s2)o1,-33,x,n,n,n,n,n,n,
CSc1nc(N)nc(SC2C=CCCC2)c1C#N (stereo unspecified),-24,x,n,n,n,n,x,u,HepG2 cytotox=n
COc1ccccc1N(C)S(=O)(=O)c1ccc(C(=O)NC(C)c2ccccc2)cc1 (stereo unspecified),-18,n,n,n,n,n,x,u,
COc1ccc(Oc2ccc(C(F)(F)F)cc2NC(=O)CC(CC(=O)O)c2ccccc2)cc1 (stereo unspecified),-36,n,n,n,n,n,n,x,
C[C@@H]1CN([C@H](C)CO)C(=O)c2cc(NS(=O)(=O)c3ccc(Cl)cc3)ccc2O[C@@H](C)CCCCO[C@@H]1CN(C)C(=O)C1CCCCC1,n,n,n,n,n,n,x,x,
COc1ccc(NC(=O)c2cccc(Oc3ccc([N+](=O)[O-])cc3Cl)c2)cc1,-24,n,x,n,n,n,n,n,
CC(C)NC(=O)N(C)C[C@H]1Oc2c(NC(=O)CCCCCC(=O)Nc3ccccc3N)cccc2C(=O)N([C@H](C)CO)C[C@H]1C,n,n,x,n,n,n,x,x,
C[C@H]1CCCCO[C@H](CN(C)C(=O)c2ccccc2)[C@@H](C)CN([C@@H](C)CO)C(=O)c2cc(NC(=O)Cc3ccccc3)ccc2O1,n,n,n,n,n,n,x,x,
Cc1ccccc1S(=O)(=O)N(C)C[C@@H]1OCc2cn(nn2)CCCC(=O)N([C@H](C)CO)C[C@@H]1C,n,n,n,n,n,n,x,x,
O=S(=O)(c1ccc(Cl)cc1)N1CCN=C1SCc1cccc(Cl)c1,-23,n,x,n,n,n,n,x,
C[C@H](CO)N1C[C@H](C)[C@H](CN(C)C(=O)Nc2cccc3ccccc23)Oc2c(NC(=O)Nc3ccc4c(c3)OCO4)cccc2C1=O,n,n,n,n,n,n,x,x,
CCN(CC)S(=O)(=O)c1ccc(N2CCOCC2)c(NS(=O)(=O)c2ccc(C)cc2)c1,n,n,x,n,n,n,x,x,
NC(=O)c1cc(NC(=O)c2cc(Br)c(Br)s2)cc(C(N)=O)c1,-24,x,x,n,n,n,x,u,
Brc1ccc(Nc2ncnc3[nH]ncc23)cc1,-20,n,n,n,n,n,n,x,
COc1ccc(NC(=O)Nc2cccc3c2O[C@H](CN(C)S(=O)(=O)c2ccc(Cl)cc2)[C@@H](C)CN([C@@H](C)CO)C3=O)cc1,n,n,n,n,n,n,n,n,
N#Cc1ccccc1NC(=O)COC(=O)C1CCN(C(=O)c2ccc(Cl)cc2)CC1,n,n,n,n,n,n,x,x,
Cc1ccc(NC(=S)NNc2ccc([N+](=O)[O-])cc2S(=O)(=O)Nc2ccccc2C(=O)O)cc1C,x,x,n,x,x,n,x,x,
COCC(=O)N1[C@@H](CO)[C@@H]2c3ccccc3N(C(=O)C3CC3)C[C@@H]21,n,n,n,n,n,n,x,x,
CS(=O)(=O)Nc1ccc(C(=O)NCCC2=CCCCC2)cc1,x,x,n,x,x,x,x,x,
C[C@@H]1CN([C@@H](C)CO)C(=O)c2cccc(NC(=O)c3nc4ccccc4s3)c2O[C@@H]1CN(C)CC1CC1,-27.5!,n,n,n,n,n,n,n,
O=C1CCCN1CCCn1cnc2c([nH]c3ccc(F)cc32)c1=O,x,x,n,n,x,x,x,x,
CCNC(=S)NCc1ccc(F)cc1,n,n,n,n,n,n,x,x,
SMILES,Ecoli rRNA inh,E-selectin induc,RAD54 branch,MLL AF4-AF9 inh,RAD52 anneal inh,GSIS activator,AID977621,AID977628,others
C[C@H]1CCCCO[C@H](CN(C)Cc2ccccc2)[C@@H](C)CN([C@@H](C)CO)C(=O)c2cc(NS(=O)(=O)c3ccc(Cl)cc3)ccc2O1,n,x,n,n,n,n,x,x,
S=c1[nH]nc(-c2cccnc2)n1C1CCCCC1,n,x,x,n,n,n,x,x,
CCCc1nc2ccc(Br)cn2c1Cc1cccc(Cl)c1,-21.9,n,n,n,n,n,n,n,
COc1cc(CC(=O)Nc2nc(C)cs2)cc(OC)c1OC,-19,n,n,n,n,n,n,n,
COc1cc2c(cc1[N+](=O)[O-])-c1ccc([N+](=O)[O-])cc1C2,-23,n,n,n,n,x,x,u,HepG2 cytotox=n
COc1ccc(NC(=O)N[C@@H]2C=C[C@@H](CC(=O)NC3CCCCC3)O[C@@H]2CO)cc1,n,n,n,n,n,n,x,x,
CCOC(=O)c1cnc2c(c(C)nn2C)c1Oc1ccc(OC)cc1,-13.9,x,n,n,n,n,n,n,
O=C1CCCN1CCCNc1ncnc2c1[nH]c1ccc(Cl)cc12,-22.9,x,n,x,n,n,n,x,
Cc1ccsc1C(=O)OCC(=O)N1CCc2ccccc2C1,-22.3,n,n,n,n,n,n,x,
COC(=O)CC1COc2ccccc2N1C(=O)c1ccc(Br)cc1 (stereo unspecified),-25,n,n,n,n,n,n,n,
CCN(CC)S(=O)(=O)c1ccc(N2CCOCC2)c(NC(=O)c2nn(C(C)C)c(=O)c3ccccc23)c1,n,n,n,n,n,n,x,x,
O=S(=O)(c1ccc(-c2ccccc2)cc1)N1C[C@@H]2N[C@H](C1)C2c1ccc(-c2ccncc2)cc1 (stereo partly specified),n,n,x,x,x,n,x,x,
CO[C@H]1CN(C)C(=O)c2cc(C#N)ccc2OCC[C@H]2CC[C@@H](OC)[C@@H](CN(C)C(=O)[C@@H]1C)O2,n,n,n,n,n,n,x,x,
COc1ccccc1S(=O)(=O)Nc1ccc2c(c1)OC[C@@H](C)NC[C@H](C)[C@@H](OC)CN(C)C2=O,n,n,n,n,n,n,x,x,
N#Cc1nc(Cc2ccccc2)oc1N1CCCC1,-23,x,x,n,n,n,x,u,
Cc1ccoc1C(=O)Nc1ccc2ccccc2c1,-20,n,n,n,n,n,n,x,
Cn1c(=O)c2c(nc(N3CCOCC3)n2C/C=C/c2ccccc2)n(C)c1=O,-18,n,n,n,n,x,n,n,
O=S(=O)(NCCc1ccncc1)c1ccc(Br)cc1,x,x,n,x,x,x,x,x,
COc1cc(OC)cc(C(=O)Nc2ccc(C(=O)Nc3ccccc3OC)cc2)c1,-22,n,n,n,n,n,n,u,
O=C(NCc1cccnc1)C1CCN(S(=O)(=O)c2cc([N+](=O)[O-])ccc2Cl)CC1,-3.1,x,n,n,n,x,n,n,

# Source: PubChem
